Compounds with a hit are over-represented: about 2.6% of the library has one in this group of screens.
NPY-Y2 PAM-ag = human NPY-Y2 potentiation or agonism, primary screen; activation, % at 3.6 µM; AID 1359; cells expressing NPY-Y2, potentiator/agonist read-out; 220,000 compounds, 0.45% hits; in the data active means activation above about 27%;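 further: cells stimulated with NPY near EC25 plus isoproterenol at EC100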
Target sequence (P49146 whole entry, looked up): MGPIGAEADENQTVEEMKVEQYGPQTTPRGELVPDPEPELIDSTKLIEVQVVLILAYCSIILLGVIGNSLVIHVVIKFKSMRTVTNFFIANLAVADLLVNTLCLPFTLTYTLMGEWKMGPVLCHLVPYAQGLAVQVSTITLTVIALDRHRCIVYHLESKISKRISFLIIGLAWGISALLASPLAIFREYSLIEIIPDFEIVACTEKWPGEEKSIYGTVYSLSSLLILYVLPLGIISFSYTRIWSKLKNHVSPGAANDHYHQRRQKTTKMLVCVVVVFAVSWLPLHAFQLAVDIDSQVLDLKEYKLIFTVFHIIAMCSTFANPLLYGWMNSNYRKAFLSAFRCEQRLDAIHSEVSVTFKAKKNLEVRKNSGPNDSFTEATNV
NPY-Y2 antag = NPY-Y2 (human) receptor antagonism. inhibition, % at 2.7 µM. AID 793. NPY-Y2 expressing cells, antagonist mode. P49146. 140,000 compounds, 0.99% hits; in the data active means inhibition above about 17%
NPY Y1 blocker = blocks the human neuropeptide Y Y1 receptor; HEK293-CNG Y1 cells, membrane potential fluorescence; NPY at EC95, then isoproterenol; 200,000 compounds, 1% hits; P25929; inhibition, % at 3.6 µM;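 active means inhibition above the campaign mean inhibition of all tested compounds plus 3 SD, cut at about 20% in these data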
Target sequence (P25929 whole entry, looked up): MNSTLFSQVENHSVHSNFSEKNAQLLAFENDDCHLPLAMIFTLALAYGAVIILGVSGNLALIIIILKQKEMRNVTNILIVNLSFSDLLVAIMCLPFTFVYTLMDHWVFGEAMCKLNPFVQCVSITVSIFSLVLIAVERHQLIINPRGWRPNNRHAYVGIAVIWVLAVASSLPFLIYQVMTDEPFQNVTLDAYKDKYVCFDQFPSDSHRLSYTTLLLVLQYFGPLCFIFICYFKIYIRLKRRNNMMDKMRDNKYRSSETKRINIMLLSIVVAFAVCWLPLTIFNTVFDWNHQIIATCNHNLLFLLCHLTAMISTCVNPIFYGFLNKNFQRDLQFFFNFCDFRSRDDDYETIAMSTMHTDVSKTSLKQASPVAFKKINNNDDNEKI
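Assay system: HEK293 Y1/CNG channel cell line; Doses: single compound dose of 3.6 µM, 0.4% DMSO; Timing: dye 3 h, compound 60 min room temperature, stimulation 45 min; Technique: Membrane-potential fluorescent dye readout; Measure: % inhibition of NPY effect.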
NPY1 pot ag = potentiators or agonists of human neuropeptide Y receptor Y1 | P25929 | NPY-Y1 expressing cells, potentiator/agonist activation | activation, % at 3.6 µM | 220,000 compounds, 0.37% hits | AID 1304; in the data active means activation above about 33%, passing the limit was not always enough;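 further: cells stimulated with NPY at EC10 then isoproterenol at EC100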
MT stabilizer = stabilizes microtubules in HeLa cells | HeLa tubulin immunostaining HCS, 24 h; share of cells brighter than vehicle mean+2SD | % tubulin-high responders, % at 10 µM | 200,000 compounds, 0.83% hits;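 active means plate Z-score above 3 for both tubulin-high and condensed-nucleus cell shares, with cell loss under 80%, at 10 µM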;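 further: anti alpha tubulin signal scored within the nucleus-defined area of each cell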
b-catenin transl = alters nuclear translocation of beta-catenin in HeLa cells; immunofluorescence imaging; nuclear translocation activity, % at 5 µM; 190,000 compounds, 0.3% hits;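 active means nuclear translocation activity above 50% at 5 µM, with a well cell count of 50 or more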;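 further: per-cell ratio of nuclear to cytoplasmic median beta-catenin stain intensity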
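System: HeLa cells, endogenous beta-catenin; compound dosing: 5 µM primary single dose, 0.1% DMSO, 0.02–20 µM confirmation series; incubation: 24 h compound exposure at 37°C, 5% CO2; signal: beta-catenin immunofluorescence imaging with DAPI; evaluation: % activation, nuclear-to-cytoplasmic median beta-catenin signal ratio per cell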
Of the large screens only hits and unclear results are named; the others gave an inactive call.

COc1ccc(CN(CCN(C)C)Cc2ccccc2)c(OC)c1	NPY-Y2 antag 20, NPY Y1 blocker 23
COc1cc(CNCc2ccc(SC)cc2)cc(OC)c1	none
CCOc1ccc2[nH]c(=O)c(CN(Cc3ccccc3OC)C(=O)c3ccccc3)cc2c1	MT stabilizer 24
CS(=O)(=O)N1CCN(c2ccccc2NC(=O)c2ccco2)CC1	none
NNC(=O)c1cccc(S(=O)(=O)Nc2cccc(C(F)(F)F)c2)c1	none (no result: NPY-Y2 antag, NPY Y1 blocker, MT stabilizer)
CCNc1cc2n(c(=O)n1)CCc1cc(OC)c(OC)cc1-2	none
N#Cc1c(N(CCO)CCO)nc(N)c2c(N)nc3c(c12)CC(=O)N3Cc1cccs1	none (no result: NPY-Y2 antag, NPY Y1 blocker, MT stabilizer)
C(=C\c1ccccc1)/CSc1nnc(-c2ccccn2)n1Cc1ccco1	NPY-Y2 antag 20, NPY Y1 blocker 21, MT stabilizer 29, b-catenin transl 53
C=CCC(Nc1ccco1)c1ccccc1 (centres undefined)	none (no result: b-catenin transl)
Cc1noc(C)c1CSc1nc2ccccc2c(=O)n1-c1ccccc1	NPY-Y2 antag 17.8, NPY Y1 blocker 23.6, MT stabilizer 42.4
OC(COc1ccc(C2C=CCC2)cc1)CN1CCCCC1 (centres undefined)	NPY-Y2 PAM-ag 73, NPY1 pot ag 60
C=CCn1c(SCc2nc3ccccc3c(=O)[nH]2)nc2ccccc2c1=O	none
CCN(Cc1ccccc1)C(c1ccccn1)c1nnnn1C(C)(C)CC (centres undefined)	NPY-Y2 antag 26, NPY Y1 blocker 23
c1ccc(N(c2ccccc2)c2nc(N3CCOCC3)nc(N3CCOCC3)n2)cc1	none (no result: NPY-Y2 PAM-ag, NPY-Y2 antag, NPY Y1 blocker, NPY1 pot ag, MT stabilizer)
Cc1ccc(S(=O)(=O)N2CCN(CCO)CC2)cc1-c1nnc2c3ccccc3c(C)nn12	NPY-Y2 antag 57 (no result: b-catenin transl)
Cc1ccc(S(=O)(=O)c2c(CO)c(-c3ccccc3)nn2C)cc1	none (no result: NPY-Y2 antag)
CCCCCc1nnc(NC(=O)Cn2cnc3ccccc3c2=O)s1	none
c1ccc(-c2cc(-c3nnc4n3N=C(c3ccc5ccccc5c3)CS4)[nH]n2)cc1	MT stabilizer 21
O=C(C1CCN(CCCc2ccccc2)CC1)N(CCc1ccccc1)Cc1ccccc1	NPY-Y2 antag 35.8, NPY Y1 blocker 26.8
COC(=O)CC1=C(C(=O)OC)[C@@H](c2ccccc2[N+](=O)[O-])C(C#N)=C(N)O1	none (no result: NPY-Y2 antag, NPY Y1 blocker, MT stabilizer)
COc1ccc2[nH]c(=O)c(CN(CC3CCCO3)C(=O)Nc3ccccc3OC)cc2c1 (centres undefined)	MT stabilizer 40
Cc1ccc(NC(=O)CSc2nc3ccccc3c(=O)n2CCCN2CCCCC2)cc1C	NPY-Y2 antag 34, NPY Y1 blocker 38
C=CCOC(=O)C1=C(C)NC(SC)=C(C#N)C1c1cccs1 (centres undefined)	MT stabilizer 38
O=[N+]([O-])c1ccc(Sc2ncc3ccccn23)nc1	none (no result: NPY-Y2 antag, NPY Y1 blocker, MT stabilizer)
COc1ccc(C(=O)C(/C=N/O)=N/Nc2ccc(F)cc2)cc1	none (no result: NPY-Y2 antag)
COc1cc2c(cc1OC)-c1cc(NC3CCCCC3)nc(=O)n1CC2	NPY Y1 blocker 33
COc1cc(-c2csc(N3CCOCC3)n2)cc(OC)c1OC	none
Cc1cccc(OCCn2c(NC(=O)c3ccco3)nc3ccccc32)c1	NPY-Y2 antag 37, NPY Y1 blocker 34 (no result: b-catenin transl)
Cc1ccc(OCCNC(=O)C(=O)NCc2ccco2)cc1	MT stabilizer 17 (no result: NPY-Y2 antag)
CCc1nc2ccc(C)cc2c(C(=O)NC2CCCCC2C)c1C (centres undefined)	NPY-Y2 antag 29.6, NPY Y1 blocker 64.3
OCCSc1c(F)c(SCCO)c(SCCO)c(F)c1SCCO	none (no result: b-catenin transl)
CCS(=O)(=O)CCSc1nc2ccccc2s1	none
O=C(Cc1ccc(Br)cc1)Nc1ncc([N+](=O)[O-])s1	NPY-Y2 PAM-ag 62, NPY1 pot ag 50 (no result: NPY-Y2 antag, NPY Y1 blocker, MT stabilizer)
COc1ccc(N=CC2=C(Nc3ccc(OC)cc3)c3c(C)nn(-c4ccccn4)c3CC2)cc1	NPY Y1 blocker 21 (no result: b-catenin transl)
Cc1csc2nc3cc(C(N)=O)ccc3c(=O)n12	none (no result: NPY-Y2 PAM-ag, NPY-Y2 antag, NPY Y1 blocker, NPY1 pot ag, MT stabilizer)
O=C(O)CCc1ccc(-c2ccc(Cl)cc2)o1	none
O=C1C(NS(=O)(=O)c2ccccc2)=C(N2CCN(c3ccc(F)cc3)CC2)C(=O)c2ccccc21	NPY-Y2 PAM-ag 87, NPY1 pot ag 89 (no result: NPY-Y2 antag, NPY Y1 blocker, MT stabilizer)
Cc1ccc(OCCn2c(NC(=O)c3ccco3)nc3ccccc32)cc1	NPY-Y2 antag 20
CCN(c1ccc(NC(=O)CN2C(=O)NC3(CCOc4ccccc43)C2=O)cc1)C(C)C (centres undefined)	none
FC(F)(F)COc1nc(N2CCOCC2)nc(N(c2ccccc2)c2ccccc2)n1	NPY-Y2 antag 19.9, NPY Y1 blocker 20.9
COc1ccc(C(=O)Nc2cc(C)nn2-c2nc3ccccc3[nH]2)c(OC)c1	none (no result: NPY-Y2 antag)
CCOC(=O)C1(CCc2ccccc2)CCN(C(=O)CN2CCOC2=O)CC1	none (no result: NPY-Y2 antag)
COc1ccc(S(N)(=O)=O)cc1C(=O)NCCCN1CCN(c2ccc(C)cc2)CC1	none
Nc1c(-c2ccc(Cl)cc2)cnn1-c1cccc(C(F)(F)F)c1	none
Cc1cccc(N2CCN(C(=O)c3ccncc3)CC2)c1C	MT stabilizer 45.2 (no result: b-catenin transl)
O=C(N/N=C/c1ccccc1Cl)c1n[nH]c2c1CCCC2	none
CCO[C@H]1OC(C(=O)NCc2nc3ccccc3[nH]2)=C[C@@H](C2CC2)[C@@H]1CCCO	MT stabilizer 22, b-catenin transl 122 (no result: NPY-Y2 antag)
CC(C)OC(=O)CSc1nc(Cc2cccs2)nc2ccccc12	none (no result: NPY-Y2 antag)
Cc1ccc(Cn2ncc3c(N4CCN(c5ccccc5C)CC4)ncnc32)cc1	NPY Y1 blocker 26.7
Cc1ccc(Cn2ncc3c(N4CCOCC4)ncnc32)cc1	none
Cc1ccc(Oc2c(CO)c(-c3ccccc3)nn2C)cc1	MT stabilizer 18 (no result: NPY-Y2 antag)
CCOc1ccc(C(=O)N/N=C(/C)C2C(=O)c3ccccc3C2=O)cc1	none
Cc1ccc(N=C2NC(=O)/C(=C\c3ccc(C)s3)S2)cc1	MT stabilizer 6.3 (no result: NPY-Y2 antag)
CCCCCc1ccc(OCCCC[n+]2ccc(C)cc2)c(CCCCC)c1	none (no result: NPY-Y2 antag, MT stabilizer)
NC(=O)c1cc2c3ccccc3ccn2c1-c1ccccc1	b-catenin transl 102 (no result: NPY-Y2 antag, NPY Y1 blocker, MT stabilizer)
Cc1ccc(C)c(N(CC(=O)NC2CCCC2)C(=O)c2oc(C(C)(C)C)cc2C)c1	NPY-Y2 antag 20, NPY Y1 blocker 27
CCOC(=O)c1ccc(NC(=O)Cn2ncc(Cl)c(Cl)c2=O)cc1	NPY1 pot ag 59 (no result: b-catenin transl)
CC/C(=N\NC(=O)CCC(=O)NCc1ccccc1)c1ccc(O)cc1	MT stabilizer 12 (no result: NPY-Y2 antag)
O=C(Nc1ccccc1-c1ccccc1)c1ccc(Cl)c([N+](=O)[O-])c1	NPY-Y2 PAM-ag 29.1, NPY1 pot ag 71.4
NC(=O)c1ccc(NC(=O)COC(=O)C2CC(=O)N(Cc3ccccc3)C2)cc1 (centres undefined)	none (no result: NPY-Y2 antag)
CCCC12CN3CC(CCC)(CN(C1)C3C(O)C(O)C(O)CO)C2=O (centres undefined)	none
COc1ccc2nc(NC(=O)CN(c3ccc(C)cc3)S(=O)(=O)c3c(C)nn(C)c3C)sc2c1	NPY-Y2 PAM-ag 45, NPY1 pot ag 55
NC(=O)CSc1nnc(-c2ccccn2)n1Cc1ccco1	none (no result: NPY-Y2 antag, NPY Y1 blocker, MT stabilizer)
O=C(Nc1ccc(NC(=S)NC(=O)C(c2ccccc2)c2ccccc2)cc1)c1ccccc1	MT stabilizer 40 (no result: b-catenin transl)
CCC1=Nc2cc(C(=O)NCc3ccco3)ccc2Sc2ccc(C)cc21	b-catenin transl 74
CN(C)S(=O)(=O)Oc1cccc(C(=O)Nc2ccccc2Cl)c1	none
